This note sets out measurements from paper PMC8961603 (RSC Advances, 2022).

The subject of one data set is Vero cells. Description: In vitro cytotoxicity assay. The data set is classed as cell-based. The note with it: MTT.
Data set [1] relates to third stage instar larvae of Aedes aegypti. In words: Larvicidal bioassay. The data set is classed as in vivo. The note with it: for larvicidal activity (in words): 24, 48 and 72 h exposure, 50-250 μg ml^−1.
Data set [2] in a line: In vitro cytotoxicity assay. The data set is classed as cell-based. As to conditions: African green monkey, Vero cells, Vero IC50 cytotoxicity, MTT.
For data set [3], the system named is Aedes aegypti larvae (midgut). Description: Histopathological analysis of larvae. The data set is classed as in vivo. The note with it: 72 h exposure.
Data set [4] deals with human blood cells (red blood cell suspension). Description: Haemolytic assay. The data set is classed as cell-based. The method, boiled down: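 Fresh anticoagulated human blood spun 10 min at 2000 rpm; pellet resuspended in 0.9% NaCl to a 2% v/v red cell suspension. Cells incubated with test compound at 25, 50 or 100 μg ml−1 for 1 h at 37 °C, 5% CO2. Haemoglobin release read at 540 nm. Controls were 1% v/v NaOH for complete lysis and 0.9% NaCl for none. Percent haemolysis was calculated.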

Setting [5] is: larvicidal LC50 used in QSAR training set, exposure time not given.
The mark [6] stands for this setting: 24 h exposure, log probit analysis.
The mark [7] stands for this setting: 48 h exposure, log probit analysis.
Where [8] appears, read: 72 h exposure, log probit analysis.
Where [9] appears, read: Aedes aegypti, 24 h, 24 h exposure, log probit analysis.
The mark [10] stands for this setting: Aedes aegypti, 48 h, 48 h exposure, log probit analysis.
[11] abbreviates: Aedes aegypti, 72 h, 72 h exposure, log probit analysis.

Converted amounts (≈) assume the structure as drawn. “Also recorded” adds a separate entry of the source.

On to “1-[(E)-2-Phenylethenyl]-2-{[(3,4,5-trimethoxy phenyl) methylidene] amino}-2,5-dihydro-1H-1,2,4-triazole-3-thiol [CA 5]”, for which the “Vero IC50 cytotoxicity” value in the data set on Vero cells worked out at 223 ± 0.05 µg/mL.
Consider “2-(3-Methylphenyl)-5-[(E)-2-phenylethenyl]-5,6-dihydro[1,2,4]triazolo[5,1-b][1,3,4]thia diazole [CATD 4]”, for which the “Vero IC50 cytotoxicity” value in the data set on Vero cells was 252 ± 0.20 µg/mL. In data set [1] (setting [5]), the LC50 (in general, the concentration lethal to half of the exposed cells or organisms) came to 0.15 µM.
Taken in the same sequence, the figures for “2-{[(4-Chlorophenyl) methylidene] amino}-1-[(E)-2-phenylethenyl]-2,5-dihydro-1H-1,2,4-triazole-3-thiol [CA 1]” were 309 ± 0.21 µg/mL and 0.13 µM.
Take `Nc1ccc(/C=C/C(=O)NNc2ccc([N+](=O)[O-])cc2[N+](=O)[O-])cc1` [ACA 1, (2E)-3-(4-Aminophenyl)-N′-(2,4-dinitrophenyl)prop-2-enehydrazide]: inhibition in data set [2] was half-maximal at 285 ± 0.05 µg/mL (≈ 830 µM) (IC50).
The same measure, in the same setting: the same measure for `NC(=S)NNC(=O)/C=C/c1ccc(N)cc1` [ACA 3, 2-[(2E)-3-(4-Aminophenyl)prop-2-enoyl]hydrazine-1-carbothioamide]: 254 ± 0.03 µg/mL (≈ 1070 µM).
The same measure, in the same setting: with `COc1cc(C=NN2C(S)=NCN2/C=C/c2ccccc2)ccc1O` [CA 7, 2-Methoxy-4-[({2-[(E)-2-phenylethenyl]-5-sulfanyl-2,3-dihydro-1H-1,2,4-triazol-1-yl}imino)methyl] phenol] the figure was 295 ± 0.04 µg/mL (≈ 832 µM).
For `O=[N+]([O-])c1ccc(C=NN2C(S)=NCN2/C=C/c2ccccc2)cc1` [CA 9, 2-{[(4-Nitrophenyl)methylidene]amino}-1-[(E)-2-phenylethenyl]-2,5-dihydro-1H-1,2,4-triazole-3-thiol], the IC50 (in general, the concentration at which inhibition is half-maximal) in data set [2] came out at 235 ± 0.05 µg/mL (≈ 665 µM).
`SC1=NCN(/C=C/c2ccccc2)N1N=Cc1ccc(Br)cc1` [CA 10, 2-{[(4-Bromophenyl)methylidene]amino}-1-[(E)-2-phenylethenyl]-2,5-dihydro-1H-1,2,4-triazole-3-thiol]: it took 241 ± 0.01 µg/mL (≈ 622 µM) to reach half-maximal inhibition in data set [2] (IC50). Besides, the LC90 in data set [1] (setting [6]) is recorded as 210.414 ppm; in data set [1] (setting [7]), 172.096 ppm; in data set [1] (setting [8]), 122.913 ppm. Further, the LC50 in data set [1] (setting [9]) stood at 156 µg/mL; in data set [1] (setting [10]) it was 121 µg/mL; in data set [1] (setting [11]), 50.3 µg/mL.
In data set [2], `CN(C)c1ccc(/C=C/C=NN2C(S)=NCN2/C=C/c2ccccc2)cc1` [CA 11, 2-({(2E)-3-[4-(Dimethylamino)phenyl]prop-2-en-1-ylidene}amino)-1-[(E)-2-phenylethenyl]-2,5-dihydro-1H-1,2,4-triazole-3-thiol] had an IC50 of 229 ± 0.02 µg/mL (≈ 607 µM).
Compound `Cc1cccc(C2=NN3C(=NCN3/C=C/c3ccccc3)S2)c1` [CATD 2, 2-(3-Methylphenyl)-5-[(E)-2-phenylethenyl]-5,6-dihydro[1,2,4]triazolo[5,1-b][1,3,4]thiadiazole] gave an IC50 in data set [2] of 218 ± 0.02 µg/mL (≈ 680 µM). For the same compound, the “histopathological findings in larvae” value in data set [3] is given as “severe lesions that primarily affected the midgut epithelium”. In addition, the “Hemolytic (%)” value in data set [4] (Conc. 25 PPM) is reported as 4.605%; in data set [4] (Conc. 50 PPM), 5.367%; in data set [4] (Conc. 100 PPM) it was 5.759%. Also, the “larvicidal activity (in words)” value in data set [1] is recorded as “effectively showed larvicidal activity”. The values for the LC90 in data set [1] (setting [6]), in data set [1] (setting [7]) and in data set [1] (setting [8]) were 311.453 ppm, 241.010 ppm and 179.532 ppm, respectively. The values for the LC50 in data set [1] (setting [9]), in data set [1] (setting [10]) and in data set [1] (setting [11]) were 187 µg/mL, 132 µg/mL and 86.6 µg/mL, respectively.
On to `Oc1ccc(C2=NN3C(=NCN3/C=C/c3ccccc3)S2)cc1O` [CATD 3, 4-{5-[(E)-2-Phenylethenyl]-5,6-dihydro[1,2,4]triazolo[5,1-b][1,3,4]thiadiazol-2-yl}benzene-1,2-diol], for which the IC50 in data set [2] was determined as 270 ± 0.2 µg/mL (≈ 798 µM).
In data set [2], `CC(=O)OCC(CCn1cnc2cnc(N)nc21)COC(C)=O` [FMCV, Famciclovir, reference compound] had an IC50 of 270 ± 0.2 µg/mL (≈ 840 µM). The “Hemolytic (%)” value in data set [4] (Conc. 25 PPM) was determined as 4.802%; in data set [4] (Conc. 50 PPM), 6.448%; in data set [4] (Conc. 100 PPM), 8.901%. In addition, the LC90 worked out at 241.010 ppm in data set [1] (setting [7]) and 179.532 ppm in data set [1] (setting [8]). Further, the LC50 in data set [1] (setting [9]) was 248 µg/mL; in data set [1] (setting [10]) it was 203 µg/mL; in data set [1] (setting [11]) it was 139 µg/mL.
In data set [2], `CC(C)=CCc1c(O)cc(O)c2c1O[C@H](c1ccccc1)CC2=O` [Glabranin, reference compound] had an IC50 of 252 ± 0.2 µg/mL (≈ 777 µM). The results for the “Hemolytic (%)” value in data set [4] (Conc. 25 PPM), in data set [4] (Conc. 50 PPM) and in data set [4] (Conc. 100 PPM) were 2.326%, 4.713% and 5.217%, respectively. Also, the figures for the LC90 in data set [1] (setting [6]), in data set [1] (setting [7]) and in data set [1] (setting [8]) were 311.453 ppm, 241.010 ppm and 179.532 ppm, respectively. The LC50 in data set [1] (setting [9]) worked out at 258 µg/mL; in data set [1] (setting [10]), 199 µg/mL; in data set [1] (setting [11]), 140 µg/mL.
As for “(2E)-3-(4-Aminophenyl)-N′-(2,4-dinitrophenyl)prop-2-enehydrazide [ACA 4]”, the “Vero IC50 cytotoxicity” value in the data set with Vero cells is 328 ± 0.02 µg/mL. Moreover, the “histopathological findings in larvae” value in data set [3] is given as “severe lesions that primarily affected the midgut epithelium”. The “Hemolytic (%)” value in data set [4] (Conc. 25 PPM) was determined as 1.736%; in data set [4] (Conc. 50 PPM) it was 2.122%; in data set [4] (Conc. 100 PPM), 3.460%. Moreover, the “larvicidal activity (in words)” value in data set [1] was “slow mortality; also recorded: effectively showed larvicidal activity”. Moreover, the LC50 in data set [1] (setting [6]) stood at 101.176 ppm; in data set [1] (setting [7]) it was 88.823 ppm; in data set [1] (setting [8]), 47.347 ppm; in data set [1] (setting [5]), 0.10 µM. The LC90 in data set [1] (setting [6]) came out at 358.428 ppm; in data set [1] (setting [7]) it was 323.217 ppm; in data set [1] (setting [8]) it was 240.784 ppm.
